From ChEMBL document CHEMBL1138620, “Synthesis and antiproliferative evaluation of pyrazolo[1,5-a]-1,3,5-triazine myoseverin derivatives” (Bioorg Med Chem, 2009)
Active and inactive are the calls of the source. No cut-off for these calls is given here.

Key:
[1] = tested on: SW480; assay: Cell cycle arrest in human SW480 cells assessed as accumulation at G1 phase at 30 uM after 24 hrs by flow cytometry; assay type: functional
How it was run: (§1)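 Colorectal lines were cultured in D-MEM with 10% FCS and treated at 30 µM for 24 h. Cells (10^6/mL) were resuspended in propidium iodide solution, held at 4 °C overnight and analysed by flow cytometry for DNA content. Values are means of three experiments ± SD.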

[2] = tested on: HeLa; assay: Antimitotic activity in human HeLa cells expressing GFP-tubulin assessed as block of G2/M phase after 24 hrs by flow cytometry; assay type: functional, cell-based
How it was run: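 HeLa cells were exposed to increasing inhibitor concentrations for 24 h. The percentage of G2/M cells was determined by flow cytometry, with nocodazole as the reference mitotic inhibitor.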

[3] = tested on: HeLa; assay: Antimitotic activity in human HeLa cells expressing GFP-tubulin assessed as induction of mitotic deffects by flow cytometry; assay type: functional, cell-based
[4] = tested on: HCT-116; assay: Cytotoxicity against human HCT116 cells after 72 hrs by MTT assay; assay type: functional, cell-based; conditions: HCT-116, 72 h
How it was run: (§2)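 Cells (5 × 10^3/well) were seeded and incubated 24 h before drug addition, then exposed for 72 h. MTT was added (5 mg/mL stock) and growth was taken as absorbance relative to untreated wells. IC50 is the dose giving 50% growth inhibition. Three experiments were run, each in triplicate. Media: D-MEM with 10% FCS for MCF-7, HCT116, SW48 and SW480; RPMI1640 with 10% FCS for Mes-sa and CEM.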

[5] = tested on: SW480; assay: Cell cycle arrest in human SW480 cells assessed as accumulation at S phase at 30 uM after 24 hrs by flow cytometry; assay type: functional; how it was run: as §1
[6] = tested on: HCT-116; assay: Cell cycle arrest in human HCT116 cells assessed as accumulation at G2/M phase at 30 uM after 24 hrs by flow cytometry; assay type: functional; how it was run: as §1
[7] = tested on: SW480; assay: Cytotoxicity against human SW480 cells after 72 hrs by MTT assay; assay type: functional, cell-based; conditions: SW480, 72 h; how it was run: as §2
[8] = tested on: HCT-116; assay: Cell cycle arrest in human HCT116 cells assessed as accumulation at G1 phase at 30 uM after 24 hrs by flow cytometry; assay type: functional; how it was run: as §1
[9] = tested on: SW48; assay: Cell cycle arrest in human SW48 cells assessed as accumulation at G2/M phase at 30 uM after 24 hrs by flow cytometry; assay type: functional; how it was run: as §1
[10] = tested on: HCT-116; assay: Cell cycle arrest in human HCT116 cells assessed as accumulation at S phase at 30 uM after 24 hrs by flow cytometry; assay type: functional; how it was run: as §1
[11] = Cytotoxicity against human MES-SA cells after 72 hrs by MTT assay; assay type: functional, cell-based; how it was run: as §2
[12] = tested on: SW48; assay: Cytotoxicity against human SW48 cells after 72 hrs by MTT assay; assay type: functional, cell-based; conditions: SW48, 72 h; how it was run: as §2
[13] = tested on: HeLa; assay: Antimitotic activity in human HeLa cells expressing GFP-tubulin assessed as increase in aberration of mitotic spindle after 24 hrs by fluorescence microscopy; assay type: functional, cell-based; conditions: in the assay text read “6 hrs” for “24 hrs”
How it was run: (§3)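 HeLa cells were grown in DMEM with 10% FBS at 37 °C in 5% CO2 and left to adhere for at least 36 h on poly-D-lysine-coated coverslips. Drugs were diluted in medium from 50 mM DMSO stocks. Cells were fixed with 1% paraformaldehyde then cold methanol and stained with anti-β-tubulin plus a FITC secondary, with propidium iodide counterstain. Aberrant spindles were scored as a percentage of total spindles counted.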

[14] = tested on: SW480; assay: Cell cycle arrest in human SW480 cells assessed as accumulation at G2/M phase at 30 uM after 24 hrs by flow cytometry; assay type: functional; how it was run: as §1
[15] = tested on: HeLa; assay: Antimitotic activity in human HeLa cells expressing GFP-tubulin assessed as collapse of spindle microtubule at 12 uM
[16] = Inhibition of tubulin polymerization in bovine brain; design: species or system Bos taurus
How it was run: (§4)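 Purified bovine brain tubulin (29 µM) was added to PEM buffer (100 mM PIPES, 1 mM MgCl2, 1 mM EGTA) with increasing inhibitor concentrations, up to 100 µM, in DMSO at equal DMSO levels. Polymerization was followed by absorbance at 340 nm for at least 1 h at 37 °C, and IC50 was taken from concentration–response plots.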

[17] = tested on: CCRF-CEM; assay: Cytotoxicity against human CEM cells after 72 hrs by MTT assay; assay type: functional, cell-based; how it was run: as §2
[18] = tested on: SW48; assay: Cell cycle arrest in human SW48 cells assessed as accumulation at G1 phase at 30 uM after 24 hrs by flow cytometry; assay type: functional; how it was run: as §1
[19] = tested on: SW48; assay: Cell cycle arrest in human SW48 cells assessed as accumulation at S phase at 30 uM after 24 hrs by flow cytometry; assay type: functional; how it was run: as §1
[20] = tested on: HeLa; assay: Antimitotic activity in human HeLa cells expressing GFP-tubulin assessed as aberration of mitotic spindle at 12 uM after 24 hrs by fluorescence microscopy; assay type: functional; conditions: in the assay text read “6 hrs” for “24 hrs”; how it was run: as §3
[21] = tested on: MCF7; assay: Cytotoxicity against human MCF7 cells after 72 hrs by MTT assay; assay type: functional, cell-based; conditions: MCF7, 72 h; how it was run: as §2
[22] = species: Bos taurus; assay: Inhibition of tubulin polymerization in bovine brain relative to baseline; conditions: concentration not given here; how it was run: as §4
[23] = tested on: HeLa; assay: Antimitotic activity in human HeLa cells expressing GFP-tubulin assessed as induction of mitotic deffects at 50 uM by flow cytometry; assay type: functional, cell-based

Compound	Activity [1]	Activity [2]	Activity [3]	IC50 [4]	Activity [5]	Activity [6]	IC50 [7]	Activity [8]	Activity [9]	Activity [10]	IC50 [11]	IC50 [12]	Activity [13]	Activity [14]	IC50 [16]	IC50 [17]	Activity [18]	Activity [19]	Activity [20]	IC50 [21]	further results
COc1ccc(CNc2nc(NCc3ccc(OC)cc3)c3ncn(C(C)C)c3n2)cc1 [MYOSEVERIN]	12.5%	Active	Active	3.3 µM	3%	88%	4.8 µM	1.8%	98%	9.5%	8.5 µM	2.7 µM	Dose-dependent effect	84.5%	3.6 µM	5.7 µM	1%	1%	100%	11.5 µM	Activity [15]: Active
COc1ccc(CNc2nc(NCc3ccc(OC)cc3)n3nccc3n2)cc1	43%	Active	Active	6.2 µM	15%	51%	8.1 µM	19%	62%	29%	45 µM	5.2 µM	Dose-dependent effect	42%	3.4 µM	13 µM	16%	21%	100%	34 µM	
COc1ccc(CNc2nc(NCc3ccc(OC)cc3)n3ncc(C(C)C)c3n2)cc1	3%	Active	Active	4.6 µM	5.9%	89.3%	5.5 µM	8%	75.4%	2.8%	23 µM	2.6 µM	Dose-dependent effect	91.2%	3.6 µM	5.4 µM	22.4%	1.3%	100%	51.5 µM	
COc1ccc(CNc2nc(NCc3ccc(OC)cc3)n3ncc(Br)c3n2)cc1	62%			25 µM	9%	55.5%	26.5 µM	44%	42.5%	0.5%	43 µM	7.5 µM		28%		38.5 µM	50%	0.5%		35.5 µM	inhibition [22]: 50%; Activity [23]: inactive
